{
  "source": "ChEMBL document CHEMBL2407036",
  "about": "“Flow Synthesis and Biological Studies of an Analgesic Adamantane Derivative That Inhibits P2X7-Evoked Glutamate Release” (ACS Med Chem Lett, 2013)",
  "key": {"Rattus norvegicus [1]": {"test_system": "Rattus norvegicus", "assay": "Antinociceptive activity against carrageenan-induced hyperalgesia in rat assessed as paw pressure at 3 mg/kg, po measured after 30 mins (reference value: 30.6 +/- 3.2 g)", "format": "functional", "summary_of_the_method": "(§1)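 Rats received intraplantar carrageenan before oral dosing. Paw-pressure withdrawal threshold (g) was measured before treatment and at 15, 30, 60 and 90 min after it. Carrageenan-injected rats given vehicle served as reference, with saline-injected rats as a further control.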"}, "Rattus norvegicus [2]": {"test_system": "Rattus norvegicus", "assay": "Antinociceptive activity against carrageenan-induced paw edema in rat assessed as paw edema volume at 3 mg/kg, po measured after 30 mins (reference value: 2.71+/- 0.08 ml)", "format": "functional"}, "Rattus norvegicus [3]": {"test_system": "Rattus norvegicus", "assay": "Antinociceptive activity against carrageenan-induced hyperalgesia in rat assessed as paw pressure at 3 mg/kg, po measured after 15 mins (reference value: 32.8 +/- 2.9 g)", "format": "functional", "summary_of_the_method": "as §1"}, "Mus musculus [4]": {"test_system": "Mus musculus", "assay": "Analgesic activity in Swiss albino mouse assessed as inhibition of acetic acid-induced abdominal contraction at 10 mg/kg, po measured after 30 mins in presence of SR-141716A", "format": "functional, organism-based", "set-up": "dose 10 mg/kg", "conditions": "Abdominal cavity"}, "Rattus norvegicus [5]": {"test_system": "Rattus norvegicus", "assay": "Antinociceptive activity against carrageenan-induced hyperalgesia in rat assessed as paw pressure at 10 mg/kg, po measured after 60 mins (reference value: 31.8 +/- 2.2 g)", "format": "functional", "summary_of_the_method": "as §1"}, "[6]": {"molecular_target": "T1, Prostaglandin G/H synthase 2 (Homo sapiens) (UniProt P35354)", "T1 sequence (whole entry)": "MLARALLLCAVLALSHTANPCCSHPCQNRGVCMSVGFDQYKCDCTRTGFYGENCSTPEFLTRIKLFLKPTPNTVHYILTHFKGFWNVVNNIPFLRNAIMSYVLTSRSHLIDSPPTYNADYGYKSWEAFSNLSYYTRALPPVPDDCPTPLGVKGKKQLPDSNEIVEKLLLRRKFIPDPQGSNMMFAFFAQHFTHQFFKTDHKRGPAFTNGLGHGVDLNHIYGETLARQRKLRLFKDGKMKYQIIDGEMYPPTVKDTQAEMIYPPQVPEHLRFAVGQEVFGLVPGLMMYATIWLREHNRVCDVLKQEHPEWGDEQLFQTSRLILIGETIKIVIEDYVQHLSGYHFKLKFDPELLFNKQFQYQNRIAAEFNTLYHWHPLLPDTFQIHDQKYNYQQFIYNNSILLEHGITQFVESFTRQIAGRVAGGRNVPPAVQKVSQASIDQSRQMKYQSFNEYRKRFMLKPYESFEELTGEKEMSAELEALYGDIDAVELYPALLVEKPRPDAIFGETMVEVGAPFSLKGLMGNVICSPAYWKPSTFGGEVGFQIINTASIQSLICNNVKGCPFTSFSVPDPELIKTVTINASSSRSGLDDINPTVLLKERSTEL", "assay": "Inhibition of COX-2 (unknown origin)"}, "[7]": {"molecular_target": "T2, P2X purinoceptor 7 (Rattus norvegicus) (UniProt Q64663)", "T2 sequence (whole entry)": "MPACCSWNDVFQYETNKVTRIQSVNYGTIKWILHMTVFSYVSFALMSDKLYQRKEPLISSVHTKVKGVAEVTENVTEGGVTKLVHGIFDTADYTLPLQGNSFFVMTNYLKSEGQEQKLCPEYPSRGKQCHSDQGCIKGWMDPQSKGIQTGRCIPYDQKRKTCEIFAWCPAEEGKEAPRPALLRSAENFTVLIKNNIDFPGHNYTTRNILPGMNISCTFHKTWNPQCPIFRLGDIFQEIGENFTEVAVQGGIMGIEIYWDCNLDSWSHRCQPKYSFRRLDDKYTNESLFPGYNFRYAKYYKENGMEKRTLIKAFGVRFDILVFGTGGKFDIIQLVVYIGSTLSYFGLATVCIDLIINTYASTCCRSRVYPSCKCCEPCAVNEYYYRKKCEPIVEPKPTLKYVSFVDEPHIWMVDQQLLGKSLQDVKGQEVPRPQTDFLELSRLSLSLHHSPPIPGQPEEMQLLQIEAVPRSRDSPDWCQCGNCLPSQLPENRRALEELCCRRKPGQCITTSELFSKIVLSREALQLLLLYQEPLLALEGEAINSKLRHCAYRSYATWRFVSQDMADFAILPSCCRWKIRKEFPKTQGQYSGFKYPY", "conditions": "Brain, 50 uM"}, "Rattus norvegicus [8]": {"test_system": "Rattus norvegicus", "assay": "Antinociceptive activity against carrageenan-induced hyperalgesia in rat assessed as paw pressure at 3 mg/kg, po measured after 60 mins (reference value: 31.8 +/- 2.2 g)", "format": "functional", "summary_of_the_method": "as §1"}, "Rattus norvegicus [9]": {"test_system": "Rattus norvegicus", "assay": "Antinociceptive activity against carrageenan-induced hyperalgesia in rat assessed as paw pressure at 20 mg/kg, po measured after 15 mins (reference value: 32.8 +/- 2.9 g)", "format": "functional", "summary_of_the_method": "as §1"}, "Mus musculus [10]": {"test_system": "Mus musculus", "assay": "Analgesic activity in Swiss albino mouse assessed as inhibition of acetic acid-induced abdominal contraction at 10 mg/kg, po measured after 30 mins in presence of naxolone", "format": "functional, organism-based", "set-up": "dose 10 mg/kg", "conditions": "Abdominal cavity"}, "Rattus norvegicus [11]": {"test_system": "Rattus norvegicus", "assay": "Antinociceptive activity against carrageenan-induced paw edema in rat assessed as paw edema volume at 20 mg/kg, po measured after 30 mins (reference value: 2.71+/- 0.08 ml)", "format": "functional"}, "Rattus norvegicus [12]": {"test_system": "Rattus norvegicus", "assay": "Antinociceptive activity against carrageenan-induced hyperalgesia in rat assessed as paw pressure at 20 mg/kg, po measured after 30 mins (reference value: 30.6 +/- 3.2 g)", "format": "functional", "summary_of_the_method": "as §1"}, "Rattus norvegicus [13]": {"test_system": "Rattus norvegicus", "assay": "Antinociceptive activity against carrageenan-induced hyperalgesia in rat assessed as paw pressure at 20 mg/kg, po measured after 60 mins (reference value: 31.8 +/- 2.2 g)", "format": "functional", "summary_of_the_method": "as §1"}, "Rattus norvegicus [14]": {"test_system": "Rattus norvegicus", "assay": "Antinociceptive activity against carrageenan-induced hyperalgesia in rat assessed as paw pressure at 10 mg/kg, po measured after 90 mins (reference value: 34.8 +/- 3.1 g)", "format": "functional", "summary_of_the_method": "as §1"}, "Rattus norvegicus [15]": {"test_system": "Rattus norvegicus", "assay": "Antinociceptive activity against carrageenan-induced paw edema in rat assessed as paw edema volume at 10 mg/kg, po measured after 30 mins (reference value: 2.71+/- 0.08 ml)", "format": "functional"}, "[16]": {"molecular_target": "T2, P2X purinoceptor 7 (Rattus norvegicus)", "conditions": "Brain, 50 uM", "remark": "listed apart in the source"}, "Rattus norvegicus [17]": {"test_system": "Rattus norvegicus", "assay": "Antinociceptive activity against carrageenan-induced hyperalgesia in rat assessed as paw pressure at 20 mg/kg, po measured after 90 mins (reference value: 34.8 +/- 3.1 g)", "format": "functional", "summary_of_the_method": "as §1"}, "[18]": {"molecular_target": "T2, P2X purinoceptor 7 (Rattus norvegicus)", "conditions": "Brain, 50 uM", "remark": "listed apart in the source"}, "P2X purinoceptor 7": {"molecular_target": "T3, P2X purinoceptor 7 (Rattus norvegicus, UniProt Q64663)", "T3 sequence (Q64663 whole entry)": "T2 sequence (whole entry)", "assay": "Antagonist activity at P2X7 in Sprague-Dawley rat synaptosome assessed as inhibition of BzATP-induced [3H]D-aspartate efflux compound preincubated for 8 mins by liquid scintillation counting", "set-up": "species or system Brain", "summary_of_the_method": "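Purified rat cerebrocortical synaptosomes loaded with [3H]D-aspartate and superfused. 100 μM BzATP added for 120 s. Compound added 8 min before BzATP. Ca2+-free conditions used medium with 0.5 mM EGTA, added 18 min before BzATP. Log concentration–response for inhibition of evoked efflux. Mean ± SEM of 3−12 independent experiments in triplicate.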"}, "Mus musculus [19]": {"test_system": "Mus musculus", "assay": "Analgesic activity in Swiss albino mouse assessed as inhibition of acetic acid-induced abdominal contraction at 3 mg/kg, po measured after 30 mins", "format": "functional, organism-based", "set-up": "dose 3 mg/kg", "conditions": "Abdominal cavity", "summary_of_the_method": "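Writhing was induced in Swiss albino mice with 0.6% acetic acid. Drugs were given p.o. 30 min before the test. Writhes were counted at 30 and 60 min and compared with vehicle-treated controls.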"}, "Rattus norvegicus [20]": {"test_system": "Rattus norvegicus", "assay": "Antinociceptive activity against carrageenan-induced hyperalgesia in rat assessed as paw pressure at 10 mg/kg, po measured after 15 mins (reference value: 32.8 +/- 2.9 g)", "format": "functional", "summary_of_the_method": "as §1"}, "Rattus norvegicus [21]": {"test_system": "Rattus norvegicus", "assay": "Antinociceptive activity against carrageenan-induced hyperalgesia in rat assessed as paw pressure at 10 mg/kg, po measured after 30 mins (reference value: 30.6 +/- 3.2 g)", "format": "functional", "summary_of_the_method": "as §1"}, "[22]": {"molecular_target": "Prostaglandin G/H synthase 1 (Homo sapiens) (UniProt P23219)", "sequence (P23219 whole entry)": "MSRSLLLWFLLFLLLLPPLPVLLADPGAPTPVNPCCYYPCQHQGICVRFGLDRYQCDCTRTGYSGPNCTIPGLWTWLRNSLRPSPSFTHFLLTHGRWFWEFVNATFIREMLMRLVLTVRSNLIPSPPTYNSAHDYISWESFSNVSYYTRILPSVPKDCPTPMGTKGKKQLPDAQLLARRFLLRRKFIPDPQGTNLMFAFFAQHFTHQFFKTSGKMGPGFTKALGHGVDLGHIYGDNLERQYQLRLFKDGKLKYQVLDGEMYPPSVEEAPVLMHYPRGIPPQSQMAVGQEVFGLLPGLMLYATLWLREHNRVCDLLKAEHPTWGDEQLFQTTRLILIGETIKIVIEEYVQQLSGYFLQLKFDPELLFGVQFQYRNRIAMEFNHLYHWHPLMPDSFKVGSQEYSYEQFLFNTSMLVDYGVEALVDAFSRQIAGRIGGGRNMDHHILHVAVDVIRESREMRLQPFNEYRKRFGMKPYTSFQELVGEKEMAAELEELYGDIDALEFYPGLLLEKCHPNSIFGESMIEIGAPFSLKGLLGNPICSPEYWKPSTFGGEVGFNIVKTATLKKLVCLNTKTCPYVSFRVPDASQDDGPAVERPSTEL", "assay": "Inhibition of COX-1 (unknown origin)"}, "Rattus norvegicus [23]": {"species_on_record": "Rattus norvegicus", "assay": "Inhibition of K+ depolarization-induced [3H]D-aspartate efflux in Sprague-Dawley rat synaptosome preincubated at 50 uM for 8 mins by liquid scintillation counting", "format": "functional, tissue-based", "conditions": "Brain", "summary_of_the_method": "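Purified rat cerebrocortical synaptosomes were loaded with [3H]D-aspartate and superfused. Compound was added 8 min before K+ depolarization, which was applied as KCl for 120 s during superfusion. Evoked tritium efflux was measured. Data are mean ± SEM of 3–12 independent experiments in triplicate.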"}, "Rattus norvegicus [24]": {"test_system": "Rattus norvegicus", "assay": "Antinociceptive activity against carrageenan-induced hyperalgesia in rat assessed as paw pressure at 3 mg/kg, po measured after 90 mins (reference value: 34.8 +/- 3.1 g)", "format": "functional", "summary_of_the_method": "as §1"}},
  "note": "The source made the active and inactive calls.",
  "data": [
    {"smiles": "O=C(NC1(C(=O)NC2CC2)C2CC3CC(C2)CC1C3)c1ccccc1", "note": "(stereo not given)", "values": [
      {"measurement": "Activity", "setting": "Rattus norvegicus [1]", "result": 40.8, "unit": "g"},
      {"measurement": "Activity", "setting": "Rattus norvegicus [2]", "result": 2.53, "unit": "mL"},
      {"measurement": "Activity", "setting": "Rattus norvegicus [3]", "result": 39.1, "unit": "g"},
      {"measurement": "inhibition", "setting": "Mus musculus [4]", "result": "Active"},
      {"measurement": "Activity", "setting": "Rattus norvegicus [5]", "result": 43.4, "unit": "g"},
      {"measurement": "inhibition", "setting": "[6]", "result": "inactive"},
      {"measurement": "inhibition", "setting": "[7]", "result": "inactive"},
      {"measurement": "Activity", "setting": "Rattus norvegicus [8]", "result": 35.6, "unit": "g"},
      {"measurement": "Activity", "setting": "Rattus norvegicus [9]", "result": 48.4, "unit": "g"},
      {"measurement": "inhibition", "setting": "Mus musculus [10]", "result": "Active"},
      {"measurement": "Activity", "setting": "Rattus norvegicus [11]", "result": 2.1, "unit": "mL"},
      {"measurement": "Activity", "setting": "Rattus norvegicus [12]", "result": 53.9, "unit": "g"},
      {"measurement": "Activity", "setting": "Rattus norvegicus [13]", "result": 48.3, "unit": "g"},
      {"measurement": "Activity", "setting": "Rattus norvegicus [14]", "result": 38.2, "unit": "g"},
      {"measurement": "Activity", "setting": "Rattus norvegicus [15]", "result": 2.06, "unit": "mL"},
      {"measurement": "inhibition", "setting": "[16]", "result": "inactive"},
      {"measurement": "Activity", "setting": "Rattus norvegicus [17]", "result": 33.6, "unit": "g"},
      {"measurement": "inhibition", "setting": "[18]", "result": "Active"},
      {"measurement": "IC50", "setting": "P2X purinoceptor 7", "result": 7.7, "unit": "µM"},
      {"measurement": "inhibition", "setting": "Mus musculus [19]", "result": "Active"},
      {"measurement": "Activity", "setting": "Rattus norvegicus [20]", "result": 44.2, "unit": "g"},
      {"measurement": "Activity", "setting": "Rattus norvegicus [21]", "result": 52.7, "unit": "g"},
      {"measurement": "inhibition", "setting": "[22]", "result": "inactive"},
      {"measurement": "inhibition", "setting": "Rattus norvegicus [23]", "result": "inactive"},
      {"measurement": "Activity", "setting": "Rattus norvegicus [24]", "result": 36.9, "unit": "g"}
    ]}
  ]
}
